The source made the active and inactive calls. The calls are words filed in the database; no cut-off is given here.

The target in data set [1] is T1, Muscarinic acetylcholine receptor M4 (Homo sapiens) (UniProt P08173).
T1 sequence (whole entry): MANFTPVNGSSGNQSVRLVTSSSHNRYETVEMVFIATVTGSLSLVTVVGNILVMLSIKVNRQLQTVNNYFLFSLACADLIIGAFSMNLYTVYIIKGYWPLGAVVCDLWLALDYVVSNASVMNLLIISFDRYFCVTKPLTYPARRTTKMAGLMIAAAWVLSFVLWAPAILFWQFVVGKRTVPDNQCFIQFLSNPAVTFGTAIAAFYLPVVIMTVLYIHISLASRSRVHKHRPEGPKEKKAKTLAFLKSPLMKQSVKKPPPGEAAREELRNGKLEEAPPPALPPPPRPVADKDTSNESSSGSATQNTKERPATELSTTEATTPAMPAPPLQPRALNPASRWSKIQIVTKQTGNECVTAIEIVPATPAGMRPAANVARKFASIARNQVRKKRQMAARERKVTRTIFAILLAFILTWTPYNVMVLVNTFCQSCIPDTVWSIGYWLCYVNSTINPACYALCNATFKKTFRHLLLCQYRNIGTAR
As to the kind of experiment: (§1) Positive allosteric modulation of human M4 receptor expressed in CHO-K1 cells coexpressing Gqi5 assessed as potentiation of acetylcholine-mediated calcium mobilization incubated for 144 secs prior to acetylcholine addition by Fluo-4-AM staining. In kind it is functional, cell-based. The method, boiled down:
(§2)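 hM4 stably cotransfected with chimeric Gqi5 in CHO-K1 cells. Cells plated overnight at 37 °C, loaded with Fluo-4 AM for 45 min at 37 °C in HBSS/20 mM HEPES/2.5 mM probenecid. Compound pretreated 144 s (0.3% DMSO final), then EC20 ACh, then EC80 ACh 86 s later; kinetic fluorescence at 37 °C.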

The target of data set [2] is T1, Muscarinic acetylcholine receptor M4 (Homo sapiens). The data set can be described thus: Positive allosteric modulation of human M4 receptor expressed in CHO-K1 cells coexpressing Gqi5 assessed as potentiation of acetylcholine-mediated calcium mobilization incubated for 144 secs prior to acetylcholine addition by Fluo-4-AM staining relative to acetylcholine. In kind it is functional, cell-based. The method, boiled down: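 hM4-Gqi5 CHO-K1 cells, plated overnight, loaded with Fluo-4 AM (45 min, 37 °C). Compound (0.3% DMSO final) preincubated 144 s, then ACh EC20 added, and EC80 added 86 s later; 1 mM ACh wells for normalization. Calcium read at 37 °C, normalized to baseline and then to maximal ACh response. EC50 from four-parameter logistic fit; three independent determinations in triplicate.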

Data set [3] addresses T2, Muscarinic acetylcholine receptor M4 (Homo sapiens, UniProt P08173).
T2 sequence (P08173 whole entry): T1 sequence (whole entry)
The description is as §1. The class given is functional, cell-based. The method, boiled down:
as §2

The nature of data set [4]: Plasma clearance in rat. In kind it is ADME, organism-based.

In the case of `COc1ccc(C)c2sc(NC(=O)N3CCCCC3)nc12`, in data set [1], the pEC50 result is “inactive”. For `COc1ccc(C)c2sc(C(=O)NC3CC3)nc12`, the %max in data set [2] worked out at 35.6%. For the same molecule, in data set [3], the EC50 is 7.76 µM. Turning to `O=C(Nc1nc2cccnc2s1)c1cccnn1`, the pEC50 result in data set [1] is “inactive”. In turn, `COc1ccc(CNC(=O)c2sc3nc(C)cc(C)c3c2N)cc1` yielded a clearance in data set [4] greater than 100 mL/min/kg. For the molecule `CCCC(=O)Nc1nc2c(OC)ccc(C)c2s1`, the %max in data set [2] worked out at 52.5%. In addition, the concentration for a half-maximal effect (EC50) in data set [3] is greater than 10 µM. Take `COc1ccc(C)c2sc(NC(=O)c3ccc(F)c(F)c3)nc12`: the pEC50 entry in data set [1] was “inactive”. For `COc1ccc(C)c2sc(NC(=O)C3=COCCO3)nc12`, the %max in data set [2] worked out at 55.7%. Moreover, in data set [3], the 50% effective concentration (EC50) is 1.82 µM. In the case of `COc1ccc(C)c2sc(NS(=O)(=O)c3cccc(Cl)c3)nc12`, the pEC50 result in data set [1] was “inactive”. The same measure, in the same setting: the same measure for `COc1ccc(C)c2sc(NC(=O)c3ccc(F)cc3)nc12`: “inactive”.

Turning to `COc1ccc(C)c2sc(NC(=O)C3CCCCC3)nc12`, in data set [2], the %max worked out at 43.7%. For the same molecule, in data set [3], the EC50 was greater than 10 µM. As for `COc1ccc(C)c2sc(NC(=O)CC(C)(C)C)nc12`, the pEC50 entry in data set [1] is “inactive”. For `COc1ccc(C)c2sc(C(=O)NC3CCCCC3)nc12`, in data set [1], the pEC50 result is “inactive”. `Cc1cc(OCc2ccncc2)nc2sc(C(=O)NCc3cccc(F)c3F)c(N)c12` returned a clearance in data set [4] greater than 100 mL/min/kg. Consider `O=C(Nc1nc2ccccc2s1)C1CCCCO1` (configuration not stated), for which the pEC50 result in data set [1] was “inactive”. In the case of `COc1ccc(C)c2sc(NC(=O)c3ccc(C)cc3)nc12`, the pEC50 entry in data set [1] is “inactive”.

For `COc1ccc(C)c2sc(NC(=O)c3cc(F)cc(F)c3)nc12`, the pEC50 entry in data set [1] is “inactive”. On to `COc1ccc(C)c2sc(NC(=O)c3ccccn3)nc12`, for which the pEC50 result in data set [1] was “inactive”. For the molecule `COc1ccc(C)c2sc(NC(=O)NC3CCC3)nc12`, the pEC50 result in data set [1] was “inactive”. For the molecule `COc1ccc(C)c2sc(NC(=O)NC3CCCC3)nc12`, the %max in data set [2] was 36.5%. Moreover, the concentration giving a half-maximal response (EC50) in data set [3] was 7.08 µM. For the molecule `COCC(=O)Nc1nc2c(OC)ccc(C)c2s1`, the %max in data set [2] was 43.2%. Also, in data set [3], the EC50 was greater than 10 µM. Turning to `COc1ccc(C)c2sc(NS(=O)(=O)c3cc(C)ccn3)nc12`, in data set [1], the pEC50 result was “inactive”.

Consider `COc1ccc(C)c2sc(NC(=O)CC3CC3)nc12`, for which the pEC50 entry in data set [1] is “inactive”. For the molecule `O=C(Nc1nc2cccnc2s1)C1CCCC1`, the pEC50 result in data set [1] is “inactive”. Turning to `COc1ccc(C)c2sc(NC(=O)c3cccnc3)nc12`, the %max in data set [2] was 37.6%. Further, the EC50 in data set [3] is 2.34 µM. For the molecule `COc1ccc(C)c2sc(NC(=O)CCc3ccccc3)nc12`, in data set [1], the pEC50 entry was “inactive”. `COc1ccc(C)c2sc(NS(=O)(=O)c3ccc(F)cc3F)nc12`: in data set [1], the pEC50 entry is “inactive”.

In the case of `COc1ccc(C)c2sc(C(=O)Nc3ccc(C)nc3)nc12`, the pEC50 entry in data set [1] was “inactive”.

For the molecule `COc1ccc(C)c2sc(NC(=O)NCc3ccncc3)nc12`, the pEC50 entry in data set [1] is “inactive”. Turning to `COc1ccc(C)c2sc(NS(=O)(=O)c3ccc4occc4c3)nc12`, the pEC50 entry in data set [1] is “inactive”.

As to `COc1ccc(C)c2sc(NC(=O)C3CCCOC3)nc12` (configuration not stated), the %max in data set [2] turned out to be 44%. Further, the concentration giving a half-maximal response (EC50) in data set [3] was greater than 10 µM.

Take `COc1ccc(C)c2sc(NC(=O)C3CCCC3)nc12`: the %max in data set [2] was determined as 45%. Besides, the half-maximal effective concentration (EC50) in data set [3] was greater than 10 µM. Turning to `COc1ccc(C)c2sc(NC(=O)N3CCCC3)nc12`, in data set [2], the %max was determined as 43.5%. The EC50 in data set [3] is greater than 10 µM. In the same order, the values of `COc1ccc(C)c2sc(NC(=O)C3CC3C)nc12` (configuration not stated) are 66.5% and greater than 10 µM. With `COc1ccc(C)c2sc(C(=O)NCc3ccncc3)nc12`, the pEC50 result in data set [1] was “inactive”. On to `O=C(Nc1nc2cccnc2s1)C1CCC1`, for which the pEC50 result in data set [1] is “inactive”. On to `COc1ccc(C)c2sc(NC(=O)c3cnccn3)nc12`, for which the %max in data set [2] stood at 38.2%. The concentration for a half-maximal effect (EC50) in data set [3] was 1.12 µM.

Turning to `COc1ccc(C)c2sc(NC(=O)c3c(F)cccc3F)nc12`, in data set [1], the pEC50 result is “inactive”. `COc1ccc(C)c2sc(NC(=O)C3CCC3)nc12`: the %max in data set [2] came out at 52.2%. In data set [3], the EC50 is greater than 10 µM. As to `COc1ccc(C)c2sc(NC(=O)NC3CC3)nc12`, the %max in data set [2] stood at 39.3%. For the same molecule, in data set [3], the EC50 was greater than 10 µM.

With `COc1ccc(C)c2sc(NC(=O)c3ccc(F)cc3F)nc12`, the pEC50 entry in data set [1] is “inactive”. Still for that read-out and setting: in the case of `COc1ccc2nc(NC(=O)c3ccncc3)sc2n1` it was “inactive”; in that of `COc1ccc(C)c2sc(NS(=O)(=O)c3cnn(C)c3)nc12`, “inactive”. Consider `COc1ccc(C)c2sc(NC(=O)C3CC3)nc12`, for which, in data set [2], the %max is 61.5%. The EC50 in data set [3] was greater than 10 µM. On to `COc1ccc(C)c2sc(NC(=O)C3CCCCO3)nc12` (configuration not stated), for which the %max in data set [2] amounted to 64.1%. In addition, in data set [3], the EC50 was greater than 10 µM. As to `COc1ccc(C)c2sc(NS(=O)(=O)c3cccc(C)c3)nc12`, the pEC50 result in data set [1] was “inactive”. In the case of `COc1ccc(C)c2sc(NC(=O)Nc3ccncc3)nc12`, the pEC50 entry in data set [1] was “inactive”.

On to `COc1ccc(C)c2sc(NC(=O)C3=C(C)OCCO3)nc12`, for which the pEC50 entry in data set [1] is “inactive”. Take `COc1ccc(C)c2sc(NC(=O)c3ccco3)nc12`: in data set [2], the %max stood at 51.8%. Moreover, the concentration for a half-maximal effect (EC50) in data set [3] is 1.35 µM. Regarding `COc1ccc(C)c2sc(NS(=O)(=O)c3ccc(C(F)(F)F)cc3)nc12`, the pEC50 result in data set [1] is “inactive”. With `COc1cccc2sc(NC(=O)c3ccncc3)nc12`, the %max in data set [2] came to 36.5%. Further, the concentration giving a half-maximal response (EC50) in data set [3] was 2.82 µM. On to `COc1ccc(C)c2sc(NC(C)=O)nc12`, for which the pEC50 entry in data set [1] is “inactive”.

With `O=C(Nc1nc2cccnc2s1)c1cnccn1`, in data set [1], the pEC50 result was “inactive”. Regarding `Cc1nc2sc(C(=O)NCc3ccncc3)c(N)c2c(C)c1Cl`, in data set [4], the clearance was greater than 100 mL/min/kg.

In the case of `CCCCC1CC1C(=O)Nc1nc2c(OC)ccc(C)c2s1` (configuration not stated), in data set [1], the pEC50 entry is “inactive”.

Source of the values: ChEMBL document CHEMBL2057082, “Discovery of N-(4-methoxy-7-methylbenzo[d]thiazol-2-yl)isonicatinamide, ML293, as a novel, selective and brain penetrant positive allosteric modulator of the muscarinic 4 (M4) receptor” (Bioorg Med Chem Lett, 2012).
